Reference: ChEMBL document CHEMBL1125528, “Synthesis and pharmacological evaluation of enantiomerically pure 4-deoxy-4-fluoromuscarines” (J Med Chem, 1992)

Assays:
[1] = target: Muscarinic acetylcholine receptor M3 (Cavia porcellus) (UniProt Q8VH26); experiment: In vitro potency at muscarinic M3 receptors of guinea pig bladder relative to muscarine..; format: functional
[2] = target: Muscarinic acetylcholine receptor M3 (Cavia porcellus) (UniProt Q8VH26); experiment: In vitro potency at muscarinic M3 receptors of guinea pig bladder.; format: functional
Summary of the method: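 Guinea pig bladder longitudinal strip (2 mm wide, urethra to apex) in ileum PSS at 37 °C with isometric recording; 30 min equilibration, then the ileum protocol.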

[3] = target: T1, Muscarinic acetylcholine receptor M2 (Homo sapiens) (UniProt P08172); experiment: In vitro potency at muscarinic M2 receptors of guinea pig heart relative to muscarine.; format: functional; conditions: Cavia porcellus; target entry is the homologue from another species
T1 sequence (whole entry): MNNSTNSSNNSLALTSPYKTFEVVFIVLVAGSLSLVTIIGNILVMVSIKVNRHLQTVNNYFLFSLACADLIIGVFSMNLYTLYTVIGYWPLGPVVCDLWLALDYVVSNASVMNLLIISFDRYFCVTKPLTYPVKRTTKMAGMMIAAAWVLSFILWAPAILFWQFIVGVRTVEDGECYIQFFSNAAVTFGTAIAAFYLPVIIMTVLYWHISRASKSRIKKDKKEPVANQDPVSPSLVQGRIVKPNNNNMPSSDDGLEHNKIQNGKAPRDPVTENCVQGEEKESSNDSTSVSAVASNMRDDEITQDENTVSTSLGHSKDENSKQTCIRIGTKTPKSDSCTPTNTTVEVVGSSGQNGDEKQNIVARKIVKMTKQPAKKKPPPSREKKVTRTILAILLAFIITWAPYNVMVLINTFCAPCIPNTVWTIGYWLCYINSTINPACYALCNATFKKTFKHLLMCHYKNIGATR

[4] = target: Muscarinic acetylcholine receptor M3 (Cavia porcellus) (UniProt Q8VH26); experiment: In vitro potency at muscarinic M3 receptors of guinea pig ileum.; format: functional, tissue-based
[5] = target: T1, Muscarinic acetylcholine receptor M2 (Homo sapiens); experiment: In vitro potency at muscarinic M2 receptors of guinea pig heart(atria force).; format: functional; conditions: Cavia porcellus; target entry is the homologue from another species
[6] = target: Muscarinic acetylcholine receptor M3 (Cavia porcellus) (UniProt Q8VH26); experiment: % muscarinic acetylcholine receptor M3 occupied at ED50 on guinea pig ileum; format: tissue-based
[7] = target: Muscarinic acetylcholine receptor M3 (Cavia porcellus) (UniProt Q8VH26); experiment: % muscarinic acetylcholine receptor M3 occupied at ED50 on guinea pig bladder
[8] = target: Muscarinic acetylcholine receptor M3 (Cavia porcellus) (UniProt Q8VH26); conditions: Ileum
[9] = target: Muscarinic acetylcholine receptor M3 (Cavia porcellus) (UniProt Q8VH26); conditions: Ileum; remark: listed apart in the source
[10] = target: Muscarinic acetylcholine receptor M3 (Cavia porcellus) (UniProt Q8VH26); conditions: Ileum; remark: listed apart in the source
[11] = target: T1, Muscarinic acetylcholine receptor M2 (Homo sapiens); experiment: Efficacy for muscarinic receptors in guinea pig heart(atria rate) relative to muscarine.; format: functional; conditions: Cavia porcellus; target entry is the homologue from another species
[12] = target: T1, Muscarinic acetylcholine receptor M2 (Homo sapiens); experiment: Dissociation constant at guinea pig heart(atria rate).; format: functional; conditions: Cavia porcellus; target entry is the homologue from another species
[13] = target: T1, Muscarinic acetylcholine receptor M2 (Homo sapiens); experiment: % receptor occupied at ED50 on guinea pig heart(atria force); conditions: Cavia porcellus; target entry is the homologue from another species
[14] = target: T1, Muscarinic acetylcholine receptor M2 (Homo sapiens); experiment: Dissociation constant at guinea pig heart(atria force).; format: functional; conditions: Cavia porcellus; target entry is the homologue from another species
[15] = target: Muscarinic acetylcholine receptor M3 (Cavia porcellus) (UniProt Q8VH26); experiment: % receptor occupied at ED50 on guinea pig bladder
[16] = target: Muscarinic acetylcholine receptor M3 (Cavia porcellus) (UniProt Q8VH26); experiment: Efficacy for muscarinic receptors in guinea pig bladder relative to muscarine.; format: functional
[17] = target: T1, Muscarinic acetylcholine receptor M2 (Homo sapiens); experiment: Affinity for muscarinic receptors in guinea pig heart(atria rate) relative to muscarine.; conditions: Cavia porcellus; target entry is the homologue from another species
[18] = target: Muscarinic acetylcholine receptor M3 (Cavia porcellus) (UniProt Q8VH26); experiment: Dissociation constant at muscarinic M3 receptors of guinea pig ileum.; format: tissue-based
[19] = target: Muscarinic acetylcholine receptor M3 (Cavia porcellus) (UniProt Q8VH26); experiment: Affinity for muscarinic receptors in guinea pig ileum relative to muscarine.; format: tissue-based
[20] = target: T1, Muscarinic acetylcholine receptor M2 (Homo sapiens); experiment: Potency at cardiac M2 receptors mediating bradycardia to decrease the heart rate in pithed rat; format: functional, tissue-based
Summary of the method: (§1)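 Pithed rats, artificially respired at 60 cycles/min, 1 mL/100 g, with heparin 150 IU/kg iv, at about 37 °C. Heart rate came from the carotid pressure pulse after at least 30 min stabilisation. Agonists in 0.9% saline were given iv at 0.1 mL/100 g, one curve per preparation. ED50 was read graphically. Antagonists (pirenzepine 50 µg/kg, methoctramine 300 µg/kg iv) were given 20 min beforehand.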

[21] = target: Muscarinic acetylcholine receptor M3 (Cavia porcellus) (UniProt Q8VH26); experiment: Affinity for muscarinic receptors in guinea pig bladder relative to muscarine.
[22] = target: T1, Muscarinic acetylcholine receptor M2 (Homo sapiens); experiment: In vitro potency at muscarinic M2 receptors of guinea pig heart(atria rate).; format: functional; conditions: Cavia porcellus; target entry is the homologue from another species
[23] = target: Muscarinic acetylcholine receptor M3 (Cavia porcellus) (UniProt Q8VH26); experiment: Dissociation constant at muscarinic M3 receptors of guinea pig bladder.
[24] = target: T1, Muscarinic acetylcholine receptor M2 (Homo sapiens); experiment: Affinity for muscarinic receptors in guinea pig heart(atria force) relative to muscarine.; conditions: Cavia porcellus; target entry is the homologue from another species
[25] = target: Muscarinic acetylcholine receptor M3 (Cavia porcellus) (UniProt Q8VH26); experiment: % receptor occupied at ED50 on guinea pig ileum; format: tissue-based
[26] = target: Muscarinic acetylcholine receptor M3 (Cavia porcellus) (UniProt Q8VH26); experiment: Efficacy for muscarinic receptors in guinea pig ileum relative to muscarine.; format: functional, tissue-based
[27] = target: T2, Muscarinic acetylcholine receptor M1 (Homo sapiens) (UniProt P11229); experiment: Potency at ganglionic M1 receptors mediating tachycardia to increase the heart rate in pithed rat; format: functional, tissue-based; summary of the method: as §1
T2 sequence (whole entry): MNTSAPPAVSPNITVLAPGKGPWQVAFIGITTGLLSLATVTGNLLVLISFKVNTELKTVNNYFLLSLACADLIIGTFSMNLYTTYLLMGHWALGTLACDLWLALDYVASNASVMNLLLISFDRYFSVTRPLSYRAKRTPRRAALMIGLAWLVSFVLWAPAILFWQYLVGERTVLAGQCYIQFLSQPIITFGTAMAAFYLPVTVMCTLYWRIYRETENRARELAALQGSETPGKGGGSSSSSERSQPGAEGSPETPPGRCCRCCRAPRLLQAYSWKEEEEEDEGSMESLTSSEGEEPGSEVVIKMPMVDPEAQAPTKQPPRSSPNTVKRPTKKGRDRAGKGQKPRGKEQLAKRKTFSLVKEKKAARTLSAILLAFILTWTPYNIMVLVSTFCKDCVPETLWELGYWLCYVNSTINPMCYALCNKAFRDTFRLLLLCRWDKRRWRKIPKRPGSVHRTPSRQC

[28] = target: T1, Muscarinic acetylcholine receptor M2 (Homo sapiens); experiment: % receptor occupied at ED50 on guinea pig heart(atria rate); conditions: Cavia porcellus; target entry is the homologue from another species
[29] = target: T1, Muscarinic acetylcholine receptor M2 (Homo sapiens); experiment: Efficacy for muscarinic receptors in guinea pig heart(atria force relative to muscarine.; format: functional; conditions: Cavia porcellus; target entry is the homologue from another species
[30] = target: Muscarinic acetylcholine receptor M3 (Cavia porcellus) (UniProt Q8VH26); experiment: In vitro potency at muscarinic M3 receptors of guinea pig ileum relative to muscarine..; format: functional, tissue-based

Sequence of Muscarinic acetylcholine receptor M3 (Cavia porcellus) (Q8VH26 1-587): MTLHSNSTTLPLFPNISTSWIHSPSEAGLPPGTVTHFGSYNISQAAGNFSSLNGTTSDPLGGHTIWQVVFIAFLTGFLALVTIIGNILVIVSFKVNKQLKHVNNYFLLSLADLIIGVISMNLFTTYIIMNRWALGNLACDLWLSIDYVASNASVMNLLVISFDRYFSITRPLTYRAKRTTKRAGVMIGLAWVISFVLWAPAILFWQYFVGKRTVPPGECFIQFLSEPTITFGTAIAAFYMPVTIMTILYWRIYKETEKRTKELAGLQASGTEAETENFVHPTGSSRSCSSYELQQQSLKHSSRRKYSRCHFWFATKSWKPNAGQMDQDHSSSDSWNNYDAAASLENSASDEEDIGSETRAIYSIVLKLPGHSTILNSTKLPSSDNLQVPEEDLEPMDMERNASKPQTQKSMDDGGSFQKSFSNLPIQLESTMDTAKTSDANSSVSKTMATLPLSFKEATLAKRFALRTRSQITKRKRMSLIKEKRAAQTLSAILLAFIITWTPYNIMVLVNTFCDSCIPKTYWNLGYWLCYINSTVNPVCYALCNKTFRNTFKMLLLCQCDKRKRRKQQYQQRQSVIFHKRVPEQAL

Molecule C[C@@H]1O[C@@H](C[N+](C)(C)C)C[C@@H]1F has an Intrinsic activity [1] of 0.52, a -Log ED50 [2] of 3.92 and an Intrinsic activity [3] of 0.72. It also gave a -Log ED50 [4] of 4.64 and a -Log ED50 [5] of 4.07.
C[C@@H]1O[C@H](C[N+](C)(C)C)C[C@H]1O (racemic) gave a Receptor occupied [6] of 6.62%, a Receptor occupied [7] of 7.85% and a -Log KD [8] of 5.95. It also gave a PD2 [9] of 5.69 and a PD2 [10] of 7.1.
Molecule C[C@@H]1O[C@H](C[N+](C)(C)C)C[C@@H]1F has an Intrinsic activity [1] of 0.76, a -Log ED50 [2] of 3.74 and an Intrinsic activity [3] of 0.76. For the same molecule, the -Log ED50 [4] was 5.02 and the -Log ED50 [5] was 4.43.
With C[C@@H]1O[C@H](C[N+](C)(C)C)C[C@H]1F the Relative efficacy [11] was 0.21, the -Log KD [12] was 5.77 and the Receptor occupied [13] was 0.86%. The Intrinsic activity [1] was 0.88, the -Log KD [14] was 4.67 and the Receptor occupied [15] was 5.11%. It also gave a Relative efficacy [16] of 1.54, a Relative affinity [17] of 14.5 and a PD2 [2] of 5.66. It also gave a -Log KD [18] of 5.72, a Relative affinity [19] of 0.59 and an ED50 [20] of 0.0235 mg/kg. The Relative affinity [21] was 0.59, the Intrinsic activity [3] was 0.98 and the -Log ED50 [22] was 6.87. It also gave a -Log KD [23] of 4.39, a Relative affinity [24] of 0.93 and a Receptor occupied [25] of 2.24%. For the same molecule, the Relative efficacy [26] was 2.96, the ED50 [27] was 0.0045 mg/kg and the PD2 [4] was 7.36. For the same molecule, the Receptor occupied [28] was 7.36%, the Relative efficacy [29] was 1.17 and the Intrinsic activity [30] was 0.95. It also gave a PD2 [5] of 6.73.
With C[C@@H]1O[C@@H](C[N+](C)(C)C)C[C@H]1F the Intrinsic activity [1] was 0.74, the -Log ED50 [2] was 4.45 and the Intrinsic activity [3] was 0.97. It also gave a -Log ED50 [4] of 5.93 and a -Log ED50 [5] of 5.59.
